# Measurements: publication PMC2874265 (Journal of Medicinal Chemistry, 2010)
# Experiments:
# S. aureus ATCC 29213 = test: S. aureus MIC, broth microdilution; format: cell-based; details: for S. aureus MIC: S. aureus ATCC 29213, broth microdilution; for MIC: Staphylococcus aureus, ATCC29213, read-out: S. aureus MIC + 2% BSA
# Method in brief: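 Broth microdilution MIC per CLSI recommendations against S. aureus ATCC 29213. Protein-shift runs added 2% w/v bovine serum albumin to the assay. End point reproducible within one 2-fold dilution.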
# S. aureus (Smith) = test: Murine septicaemia model of staphylococcal infection; format: in vivo; details: SC, 3, 10, or 30 mg/kg
# [1] = Mouse intravenous pharmacokinetics; format: in vivo
# Method in brief: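 Mice dosed intravenously, either 3 mg/kg given individually or 2 mg/kg in a cassette. Plasma sampled at 5, 15, 30, 60, 120, 240 and 480 min and concentrations measured by LC/MS/MS. AUC, C0, CL, T1/2 and V calculated from plasma concentrations.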
SMILES,S. aureus MIC (S. aureus ATCC 29213),MIC (S. aureus ATCC 29213) [µg/mL],other results
NC(=O)c1c(F)ccc(OCc2nc3cc(C(F)(F)F)ccc3s2)c1F [8e],submicrogram/mL,–,–
NC(=O)c1c(F)ccc(OCc2nc3cc(-c4ccccc4)ccc3s2)c1F [compound 8a],–,4,–
CCOc1ccc2sc(COc3ccc(F)c(C(N)=O)c3F)nc2c1 [compound 8b],submicrogram/mL,0.5,–
NC(=O)c1c(F)ccc(OCc2nc3cc(Br)ccc3s2)c1F [compound 8d],submicrogram/mL,–,–
NC(=O)c1c(F)ccc(OCc2nc3cc(Cl)ccc3s2)c1F [compound 8j],–,2,"survival of infected mice (S. aureus (Smith)): died on day 2; V ([1]; intravenous, 2 mg/kg in a cassette): 5.8 L/kg; AUC ([1]; plasma, iv, 2 mg/kg): 100 ng·h/mL; C0 ([1]; plasma, iv, 2 mg/kg): 500 ng/mL; clearance ([1]; plasma, iv, 2 mg/kg): 315 mL/min/kg; half-life ([1]; plasma, iv, 2 mg/kg): 13 min"
CCCc1ccc2sc(COc3ccc(F)c(C(N)=O)c3F)nc2c1 [compound 11],submicrogram/mL,–,–
COc1cc2nc(COc3ccc(F)c(C(N)=O)c3F)sc2nc1Cl [compound 28d],–,> 64,–
